Test results: ChEMBL document CHEMBL1123566, “Synthesis and cardiac electrophysiological activity of 2- and 3-[(substituted phenyl)alkyl]quinuclidines. Structure-activity relationships” (1987)
Values joined by “and” are separate entries in the source; they are usually repeats but may differ in a detail not shown here. Equal entries are not always repeated.

Assays:
Canis familiaris [1] = assay: Mean arterial blood pressure was determined by intraduodenal administration of two dosages of 30 mg/kg of compound in anesthetized dogs. Value was reported for experiment 1; format: functional, Canis lupus familiaris
In short: (§1)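 Anesthetized dogs received two intraduodenal doses, the second cumulative (low dose/high dose). Left ventricular FRP and CT were measured 15, 30 and 45 min after dosing. Heart rate and mean blood pressure were taken during nonpacing intervals. Values are percent change from control. The vehicle was 5% dextrose in water/tragacanth. Activity was defined as ≥12% prolongation of FRP or CT.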

Canis familiaris [2] = species on record: Canis familiaris; assay: In vitro electrophysiological evaluation in canine cardiac Purkinje fibres reported as % change for action potential duration at 10 uM at 1-100 uM concentration range; format: functional, Canis lupus familiaris, Purkinje fiber
In short: (§2)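 Canine cardiac Purkinje fibres, intracellular microelectrode recording, paced at a basic cycle length of 1 s. APD95 and Vmax read simultaneously. Compound: 10 mM stock in deionized water, diluted into Tyrode's solution, tested over the stated concentration range. Each fibre used once as its own control. Result is % change from control, given at 10 µM or as the maximum with its concentration. M = <10% decrease or an increase in Vmax.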

Canis familiaris [3] = assay: Heart rate was determined by intraduodenal administration of two dosages of 10 mg/kg of compound in anesthetized dogs. Value was reported for experiment 2; format: functional, Canis lupus familiaris
In short: (§3)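 Anesthetized dogs; compound given intraduodenally, generally as two doses, the second a cumulative (high) dose. LV functional refractory period and conduction time measured 15, 30 and 45 min after dosing; heart rate and blood pressure measured during nonpacing intervals. Values are % change from control, given per individual animal. Active if FRP or CT prolonged by ≥12%.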

Canis familiaris [4] = species on record: Canis familiaris; assay: (§4) In vitro electrophysiological activity in canine cardiac occurred is 10 uM.; format: functional, Canis lupus familiaris, Heart
Canis familiaris [5] = species on record: Canis familiaris; assay: In vitro electrophysiological evaluation in canine cardiac Purkinje fibres reported as % change for action potential duration at a concentration of 10 uM; format: functional, Canis lupus familiaris, Purkinje fiber; in short: as §2
Canis familiaris [6] = species on record: Canis familiaris; assay: In vitro electrophysiological evaluation in canine cardiac ventricular muscle reported as maximum % change for conduction time(CT) at 0.1-10 uM concentration range; concentration at which it occurred is 0.1 uM.; format: functional, Canis lupus familiaris, Muscle tissue
In short: (§5)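 Canine right ventricle and papillary muscle strips in oxygenated Tyrode's solution, fitted with stimulating and recording electrodes. The extra-stimulus conduction-interval method was adapted for in vitro use. FRP and CT were read from a conduction-interval curve before and after various compound concentrations, and expressed as percent change from control. Compounds were taken from 10 mM deionized-water stock into Tyrode's. Each strip was used once as its own control.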

Canis familiaris [7] = assay: Conduction time was determined by intraduodenal administration of 30 mg/kg (high dose) of compound in anesthetized dogs. Value was reported for experiment 1; format: functional, Canis lupus familiaris; in short: as §3
Canis familiaris [8] = species on record: Canis familiaris; assay: (§6) In vitro electrophysiological evaluation in canine cardiac occurred is 100 uM.; format: functional; conditions: Canis lupus familiaris; Heart
Canis familiaris [9] = species on record: Canis familiaris; assay: (§7) In vitro electrophysiological activity in canine cardiac occurred is 1 uM.; format: functional, Canis lupus familiaris, Heart
Canis familiaris [10] = assay: Heart rate was determined by intraduodenal administration of two dosages of 30 mg/kg of compound in anesthetized dogs. Value was reported for experiment 1; format: functional, Canis lupus familiaris; in short: as §3
Canis familiaris [11] = species on record: Canis familiaris; assay: In vitro electrophysiological evaluation in canine cardiac Purkinje fibres reported as maximum percent change Vmax concentration range of 0.1-10 uM; Minimal (<10% decrease or increase in Vmax).; format: functional; conditions: Canis lupus familiaris; Purkinje fiber; in short: as §2
Canis familiaris [12] = assay: Conduction time was determined by intraduodenal administration of 10 mg/kg (low dose) of compound in anesthetized dogs. Value was reported for experiment 1; format: functional, Canis lupus familiaris; in short: as §3
Canis familiaris [13] = assay: Left ventricular refractory period was determined by intravenous administration of two dosages (high/low) of 3 mg/kg of compound in anesthetized dogs. Value was reported for experiment 2; format: functional, Canis lupus familiaris, Cardiac ventricle
Canis familiaris [14] = species on record: Canis familiaris; assay: In vitro electrophysiological evaluation in canine cardiac ventricular muscle reported as maximum % change for functional refractory period (FRP) at 0.1-10 uM concentration range; concentration at which it occurred is 10 uM.; parameters: species or system Canis lupus familiaris, Muscle tissue; in short: as §5
Canis familiaris [15] = assay: Left ventricular refractory period was determined by intraduodenal administration of 30 mg/kg (high dose) of compound in anesthetized dogs. Value was reported for experiment 2; format: functional, Canis lupus familiaris, Cardiac ventricle; in short: as §1
Canis familiaris [16] = assay: Conduction time was determined by intraduodenal administration of 30 mg/kg (high dose) of compound in anesthetized dogs. Value was reported for experiment 2; format: functional, Canis lupus familiaris; in short: as §3
Canis familiaris [17] = assay: Heart rate was determined by intraduodenal administration of two dosages of 30 mg/kg of compound in anesthetized dogs. Value was reported for experiment 2; format: functional, Canis lupus familiaris; in short: as §3
Canis familiaris [18] = species on record: Canis familiaris; assay: as §4; format: functional, Canis lupus familiaris, Heart; remark: listed apart in the source
Canis familiaris [19] = species on record: Canis familiaris; assay: as §7; format: functional, Canis lupus familiaris, Heart; remark: listed apart in the source
Canis familiaris [20] = assay: Mean arterial blood pressure was determined by intraduodenal administration of two dosages of 10 mg/kg of compound in anesthetized dogs. Value was reported for experiment 2; format: functional, Canis lupus familiaris; in short: as §1
Canis familiaris [21] = species on record: Canis familiaris; assay: In vitro electrophysiological evaluation in canine cardiac Purkinje fibres reported as percent change Vmax at 10 uM at concentration range of 1-100 uM; format: functional; conditions: Canis lupus familiaris, Purkinje fiber; in short: as §2
Canis familiaris [22] = species on record: Canis familiaris; assay: In vitro electrophysiological evaluation in canine cardiac Purkinje fibres reported as percent change Vmax at 10 uM at concentration range of 0.1-100 uM; Minimal (<10% decrease or increase in Vmax).; format: functional, organism-based; conditions: Canis lupus familiaris, Purkinje fiber; in short: as §2
Canis familiaris [23] = assay: Left ventricular refractory period was determined by intravenous administration of two dosages (high/low) of 3 mg/kg of compound in anesthetized dogs. Value was reported for experiment 1; format: functional, Canis lupus familiaris, Cardiac ventricle
Canis familiaris [24] = species on record: Canis familiaris; assay: as §6; format: functional, organism-based; conditions: Canis lupus familiaris; Heart
Canis familiaris [25] = assay: Mean arterial blood pressure was determined by intraduodenal administration of two dosages of 30 mg/kg of compound in anesthetized dogs. Value was reported for experiment 2; format: functional, Canis lupus familiaris; in short: as §1
Canis familiaris [26] = species on record: Canis familiaris; assay: as §6; format: functional; conditions: Canis lupus familiaris; Heart; remark: listed apart in the source
Canis familiaris [27] = species on record: Canis familiaris; assay: In vitro electrophysiological evaluation in canine cardiac Purkinje fibres reported as percent change Vmax at 10 uM at concentration range of 0.1-100 uM; format: functional; conditions: Canis lupus familiaris, Purkinje fiber; in short: as §2
Canis familiaris [28] = species on record: Canis familiaris; assay: In vitro electrophysiological evaluation in canine cardiac ventricular muscle reported as % change for the functional refractory period (FRP) at 10 uM at concentration range of 0.1-10 uM; parameters: species or system Canis lupus familiaris, Muscle tissue; in short: as §5
Canis familiaris [29] = assay: Conduction time was determined by intraduodenal administration of 10 mg/kg (low dose) of compound in anesthetized dogs. Value was reported for experiment 2; format: functional, Canis lupus familiaris; in short: as §3
Canis familiaris [30] = species on record: Canis familiaris; assay: as §7; format: functional, Canis lupus familiaris, Heart; remark: listed apart in the source
Canis familiaris [31] = assay: Left ventricular refractory period was determined by intraduodenal administration of 30 mg/kg (high dose) of compound in anesthetized dogs. Value was reported for experiment 1; format: functional, Canis lupus familiaris, Cardiac ventricle; in short: as §1
Canis familiaris [32] = assay: Heart rate was determined by intraduodenal administration of two dosages of 10 mg/kg of compound in anesthetized dogs. Value was reported for experiment 1; format: functional, Canis lupus familiaris; in short: as §3
Canis familiaris [33] = assay: Mean arterial blood pressure was determined by intraduodenal administration of two dosages of 10 mg/kg of compound in anesthetized dogs. Value was reported for experiment 1; format: functional, Canis lupus familiaris; in short: as §1
Canis familiaris [34] = species on record: Canis familiaris; assay: In vitro electrophysiological evaluation in canine cardiac Purkinje fibres reported as percent change Vmax at 10 uM at concentration range of 0.1-10 uM; Minimal (<10% decrease or increase in Vmax).; format: functional; conditions: Canis lupus familiaris, Purkinje fiber; in short: as §2
Canis familiaris [35] = assay: Left ventricular refractory period was determined by intraduodenal administration of 10 mg/kg (low dose) of compound in anesthetized dogs. Value was reported for experiment 1; format: functional, Canis lupus familiaris, Cardiac ventricle; conditions: 10 mg/kg; in short: as §1
Canis familiaris [36] = species on record: Canis familiaris; assay: In vitro electrophysiological activity in canine cardiac occurred is 100 uM.; format: functional, Canis lupus familiaris, Heart
Canis familiaris [37] = species on record: Canis familiaris; assay: as §6; format: functional; conditions: Canis lupus familiaris; Heart; remark: listed apart in the source
Canis familiaris [38] = species on record: Canis familiaris; assay: In vitro electrophysiological evaluation in canine cardiac ventricular muscle reported as % change for conduction time(CT) at 0.1-10 uM concentration range; Minimal (<10% decrease or increase inCT).; format: functional, Canis lupus familiaris, Muscle tissue

## OC1C2CCN(CC2)C1CCCc1ccc(Cl)cc1 (stereo not drawn)
Canis familiaris [1]
  Mean blood pressure: 14%
Canis familiaris [2]
  APD95: 13%
Canis familiaris [3]
  HR: -7%
Canis familiaris [4]
  APD95: 13%
Canis familiaris [5]
  APD95: 12%
Canis familiaris [6]
  CT: 11%
Canis familiaris [7]
  CT: 7%
Canis familiaris [8]
  Vmax: 100%
Canis familiaris [9]
  APD95: 25% and 15%
Canis familiaris [10]
  HR: -14%
Canis familiaris [11]
  Vmax: < 10%
Canis familiaris [12]
  CT: 5%
Canis familiaris [13]
  FRP: 8%
Canis familiaris [14]
  FRP: 21%
Canis familiaris [15]
  LV FRP: 9%
Canis familiaris [16]
  CT: 8%
Canis familiaris [17]
  HR: -9%
Canis familiaris [18]
  APD95: 14% and 40%
Canis familiaris [19]
  APD95: 41%
Canis familiaris [20]
  Mean blood pressure: 0%
Canis familiaris [21]
  Vmax: -13%
Canis familiaris [22]
  Vmax: < 10%
Canis familiaris [23]
  FRP: 12%
Canis familiaris [24]
  Vmax: -48%
Canis familiaris [25]
  Mean blood pressure: -3%
Canis familiaris [26]
  Vmax: 100%
Canis familiaris [27]
  Vmax: -24% and -20%
Canis familiaris [28]
  FRP: 21%
Canis familiaris [29]
  CT: 4%
Canis familiaris [30]
  APD95: 30%
Canis familiaris [31]
  LV FRP: 3%
Canis familiaris [32]
  HR: -6%
Canis familiaris [33]
  Mean blood pressure: 14%
Canis familiaris [34]
  Vmax: < 10%
Canis familiaris [35]
  LV FRP: 4% and 7%
Canis familiaris [36]
  APD95: -24% and -7%
Canis familiaris [37]
  Vmax: 100%
Canis familiaris [38]
  CT: <10%
